The nature of series [1]: Toxicity in TuAB zebra fish embryo at 10 to 1000 nM dosed at 6 hpf and measured after 1 day postfertilization by bright field microscopic method. The format is organism-based, Danio rerio. Particulars: zebrafish, in vivo, 24 h, 1 µM. The essentials: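 TuAB zebrafish embryos exposed to compound or DMSO vehicle from 6 hpf to 1 dpf at 28.5 °C, then assessed by bright-field stereomicroscope imaging.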

Series [2] can be described thus: Induction of calcium influx in STOCK Tg(CalcaEGFP)FG104Gsat/Mmucd) mouse DRG neurons harboring CGRP-GFP assessed as increase in cytoplasmic Ca2+ at 1 uM after 7 secs by Alexa-Flour 647 Isolectin B4 staining based assay relative to control. The format is functional, DRG neuron. The method in brief:
(§1)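 Lumbar DRG L1–L6 from CGRP-GFP mice, dissociated with 0.25% trypsin for 20 min and triturated. Cultured ~16–24 h at 37 °C, 5% CO2, in MEM/10% FBS/HEPES/glucose, pH 7.4, then loaded with 4 μM Fura2-AM for 1 h. Ratio 340/380 nm excitation, 510 nm emission, recorded at room temperature during ~1 h pharmacology sequence. IB4 stain afterwards; cells classed by AITC, menthol, capsaicin, kM-RIIIJ, IB4 and CGRP-GFP.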

In series [3] the test system is Cerebral cortex. Description: Induction of cell death in mouse brain cortex assessed as increase in cytoplasmic Ca2+ accumulation at 1 uM by Alexa-Flour 647 Isolectin B4 staining based assay. It counts as functional, tissue-based.
Series [4] can be described thus: Induction of calcium influx in STOCK Tg(CalcaEGFP)FG104Gsat/Mmucd) mouse DRG neurons harboring CGRP-GFP assessed as increase in cytoplasmic Ca2+ in at 500 nM after 7 secs by Alexa-Flour 647 Isolectin B4 staining based assay relative to control. It counts as functional, DRG neuron. The method in brief: as §1
Series [5] can be described thus: Induction of calcium influx in STOCK Tg(CalcaEGFP)FG104Gsat/Mmucd) mouse DRG neurons harboring CGRP-GFP assessed as increase in cytoplasmic Ca2+ at 500 nM after 7 secs by Alexa-Flour 647 Isolectin B4 staining based assay relative to control. The format is functional, DRG neuron. The method in brief:
as §1

The subject of series [6] is U-87 MG. Description: Selectivity index, ratio of IC50 for cytotoxicity against human U87MG cells under normoxia condition to IC50 for cytotoxicity against human U87MG cells under hypoxia condition incubated for 48 hrs by MTT assay. The format is functional, U-87MG ATCC. For orientation: Formazan colour is commonly taken as a measure of viable cells.
Series [7] concerns DRG neuron. Description: Induction of cell death in STOCK Tg(CalcaEGFP)FG104Gsat/Mmucd) mouse DRG neurons N15 cells harboring CGRP-GFP at 1 uM 7 secs by Alexa-Flour 647 Isolectin B4 staining based light micrographic method. It counts as functional. The method in brief: as §1
Series [8] in a line: Cytotoxicity against human CH157 cells assessed as reduction in cell viability after 48 hrs by MTT assay. It counts as functional, cell-based.
The subject of a further series is A549. Description: Cytotoxicity against human A549 cells assessed as reduction in cell viability after 48 hrs by MTT assay. The format is functional, cell-based. Particulars: A549, 48 h. The essentials:
(§2)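 Cells seeded at 10,000/well, left 24 h at 37 °C, then exposed to a range of concentrations for 48 h at 37 °C, either in a CO2 incubator (normoxia) or in a hypoxic chamber. MTT (0.5 mg/mL in PBS) was added for 2 h, DMSO was added, and absorbance was read at 570 nm. IC50 was fitted from the curves. Triplicate biological replicates.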

Series [9] concerns Cerebral cortex. Description: Induction of cell death in mouse brain cortex assessed as increase in cell lysis at 1 uM after 5 secs by Alexa-Flour 647 Isolectin B4 staining based assay. The format is functional, tissue-based.
Series [10] relates to U-87 MG. Description: Cytotoxicity against human U87MG cells assessed as reduction in cell viability after 48 hrs under normoxia condition by MTT assay. It counts as functional, cell-based, U-87MG ATCC. The essentials: (§3)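 U87MG in DMEM with 10% FBS, 2 mM L-glutamine, penicillin/streptomycin; seeded 10,000 cells/well, 24 h at 37 °C, then exposed to compound at varying concentrations for 48 h at 37 °C either in a CO₂ incubator (normoxia) or a hypoxic chamber. MTT (0.5 mg/mL in PBS) added 2 h, DMSO solubilisation, absorbance 570 nm; IC50 by curve fitting; triplicate biological replicates.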

For the next series, the system named is Huh-7. Description: Cytotoxicity against human HuH7 cells assessed as reduction in cell viability after 48 hrs by MTT assay. Conditions: Huh-7, 48 h. It counts as functional, cell-based. The method in brief:
as §2

In a further series the test system is CHO. Description: Cytotoxicity against […] assessed as reduction in cell viability after 48 hrs by MTT assay. The format is cell-based. Conditions: Cricetulus griseus. The method in brief: as §2
Series [11] concerns DRG neuron. Description: Irreversible induction of calcium influx in STOCK Tg(CalcaEGFP)FG104Gsat/Mmucd) mouse DRG neurons harboring CGRP-GFP assessed as increase in cytoplasmic Ca2+ pulse at 1 uM after 15 secs by […]. The format is functional, cell-based. The method in brief: as §1
In series [12] the test system is U-87 MG. Description: Cytotoxicity against human U87MG cells assessed as reduction in cell viability after 48 hrs under hypoxia condition by MTT assay. It counts as functional, cell-based, U-87MG ATCC. The essentials:
as §3

Series [13] concerns DRG neuron. Description: Induction of calcium influx in STOCK Tg(CalcaEGFP)FG104Gsat/Mmucd) mouse DRG neurons harboring CGRP-GFP assessed as increase in cytoplasmic Ca2+ pulse at 10 nM after 15 secs by […]. The format is functional, cell-based. The essentials: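 DRG neurons from CGRP-GFP mice, Fura2-AM loaded, imaged as 340/380 nm ratio. Compound applied as a 15-second pulse, with concentrations down to ~10 nM tested. Neuron classes assigned by pharmacological markers and IB4/CGRP-GFP.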

Active and inactive are the calls of the source. No cut-off for these calls is given here.

For `C=C1/C=C/C(=O)NCC(=O)N[C@@H](C(C)C)C(=O)O[C@@H]([C@H](C)C[C@@H](C)CCC)[C@H](OC)C(=O)N1`, the Activity entry was “Non-Toxic” in series [1], 34% in series [2], 61% in series [4] and 8% in series [5]. Also, the outcome with Cerebral cortex [3], in the series with DRG neuron [7], in the series on Cerebral cortex [9], in the series on DRG neuron [11] and in the series on DRG neuron [13] was Active. The “Ratio IC50” value in the series on U-87 MG [6] amounted to 3.6. Further, the half-maximal inhibitory concentration (IC50) (in general, the concentration that inhibits the measured activity by half) in series [8] is 0.098 µM; in the series on A549, 0.39 µM; in the series with U-87 MG [10], 0.41 µM; in the series with Huh-7, 0.19 µM; with CHO it was 0.39 µM; with U-87 MG [12], 0.12 µM.
As to `COc1cccc2c1C(=O)c1c(O)c3c(c(O)c1C2=O)C[C@@](O)(C(=O)CO)C[C@@H]3O[C@H]1C[C@H](N)[C@H](O)[C@H](C)O1` [DOXORUBICIN], the “Ratio IC50” value in the series with U-87 MG [6] was found to be 0.45. Moreover, the IC50 stood at 0.45 µM in the series with U-87 MG [10] and 0.98 µM in the series with U-87 MG [12].
With `Cn1nnc2c(C(N)=O)ncn2c1=O` [TEMOZOLOMIDE], the “Ratio IC50” value in the series on U-87 MG [6] turned out to be 0.6. Moreover, the half-maximal inhibitory concentration (IC50) turned out to be 640 µM in the series on U-87 MG [10] and 1100 µM in the series with U-87 MG [12].

The values above are taken from ChEMBL document CHEMBL4610085, “Boholamide A, an APD-Class, Hypoxia-Selective Cyclodepsipeptide” (J Nat Prod, 2020).
